Activity calls are given as the source filed them. The rule behind the calls is not given here.
Legend:
[1] = test system: Escherichia coli; test: Induction of bacteriolysis in Escherichia coli DH5[alpha] assessed as induction of morphological changes at 100 uM by scanning electron microscopy; format: functional, organism-based
[2] = test system: Cryptococcus neoformans; test: Induction of cell membrane permeabilization in Cryptococcus neoformans var. grubii at 0.5 mM after 2 hrs by […] cell NMR spectroscopy; format: functional, organism-based
[3] = test system: Cryptococcus neoformans; test: Induction of cell death in Cryptococcus neoformans var. grubii at 0.5 mM after 2 hrs by […] cell NMR spectroscopy; format: functional, organism-based
[4] = test system: Cryptococcus neoformans; test: Induction of cell membrane permeabilization in Cryptococcus neoformans var. grubii assessed as release of metabolites at 0.5 mM after 2 hrs by […] cell NMR spectroscopy; format: functional, organism-based
[5] = test system: Escherichia coli; test: Antimicrobial activity against Escherichia coli DH5[alpha] incubated for 4 hrs by microdilution broth assay; format: functional
Method in brief: (§1)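 Bacteria grown in nutrient broth at 310K. Mid-log cells washed thrice and resuspended in 10 mM phosphate buffer pH 7.4 at 10^5 CFU/mL. Exposed to peptide 1–100 µM for 4 h at 310K, then medium added and grown overnight with shaking. Growth read at A630, normalized to 10 µM polymyxin B control. MIC90% is the concentration giving 90% growth inhibition; triplicates.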

[6] = test system: Pseudomonas aeruginosa; test: Antimicrobial activity against Pseudomonas aeruginosa incubated for 4 hrs by microdilution broth assay; format: functional; method in brief: as §1
[7] = test system: Klebsiella pneumoniae; test: Antimicrobial activity against Klebsiella pneumoniae incubated for 4 hrs by microdilution broth assay; format: functional; method in brief: as §1
[8] = test system: Salmonella typhi; test: Antimicrobial activity against Salmonella typhi Ty2 incubated for 4 hrs by microdilution broth assay; format: functional, Salmonella enterica subsp. enterica serovar Typhi str. Ty2; details: Salmonella enterica
[9] = test system: Staphylococcus aureus; test: Antimicrobial activity against Staphylococcus aureus incubated for 4 hrs by microdilution broth assay; format: functional; method in brief: as §1
[10] = test system: Candida albicans; test: Antimicrobial activity against Candida albicans incubated for 4 hrs by microdilution broth assay; format: functional
Method in brief: as §1, with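 “Yeasts” for “Bacteria”, “YPDU” for “nutrient broth”, “301K.” for “310K.”, “301K,” for “310K,”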

[11] = test system: Cryptococcus neoformans; test: Antimicrobial activity against Cryptococcus neoformans var. grubii incubated for 4 hrs by microdilution broth assay; format: functional
Method in brief: as §1, with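 “Yeasts” for “Bacteria”, “YPDU” for “nutrient broth”, “301K.” for “310K.”, “301K,” for “310K,”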

[12] = test system: Candida albicans; test: Antimicrobial activity against Candida albicans assessed as induction of microbial killing in presence of 150 mM NaCl measured after overnight recovery by microdilution broth assay; format: functional
Method in brief: (§2)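 Washed mid-log cells in 10 mM phosphate buffer pH 7.4 with 150 mM NaCl, 10^5 CFU/mL; C. albicans grown in YPDU. Peptide 1–100 µM, 4 h at 301K, then medium added and grown overnight with shaking; A630 read. Polymyxin B 10 µM positive control; percent killing reported as MIC50%; triplicates.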

[13] = test system: Cryptococcus neoformans; test: Antimicrobial activity against Cryptococcus neoformans var. grubii assessed as induction of microbial killing in presence of 150 mM NaCl measured after overnight recovery by microdilution broth assay; format: functional; method in brief: as §2
[14] = test system: Erythrocyte; test: Hemolytic activity in human erythrocytes at 1 to 200 uM after 4 hrs by; format: ADME, cell-based
Method in brief: (§3)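 Fresh EDTA-anticoagulated human blood; erythrocytes washed thrice in PBS pH 7.4, 2×10^8 cells/mL, mixed with equal volume of peptide up to 200 µM, shaken at 310K for 1 h and 4 h. Supernatant absorbance at 414 nm measured, normalized to 2% Triton X-100 as 100% lysis; triplicates.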

[15] = Hemolytic activity in human erythrocytes assessed as heme release at 1 to 200 uM after 4 hrs by; format: ADME, cell-based, Erythrocyte; details: read-out: Activity; method in brief: as §3
[16] = test system: HEK293; test: Toxicity in HEK293 cells assessed as reduction in cell viability at 2 to 100 uM incubated for 24 hrs by MTT assay; format: cell-based; details: human, hek293, 24 h
Method in brief: (§4)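 HEK-293 cells kept in DMEM with 10% FBS and 1% penicillin/streptomycin, 310K, 5% CO2. Seeded at 10^4 cells/well and grown overnight, then exposed to peptide 0–100 µM for 24 h. MTT at 0.3 mg/mL for 3 h, formazan dissolved in DMSO, read at 570 nm; triplicates.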

[17] = test system: HEK293; test: Toxicity in HEK293 cells assessed as reduction in cell viability at =>100 uM incubated for 24 hrs by MTT assay; format: cell-based; details: human, hek293, 24 h; method in brief: as §4
[18] = test system: Lipid bilayer; test: Induction of cell permeabilization in calcein-entrapped 3:1 DOPE/DOPG large unilamellar vesicles by calcein leakage assay
Method in brief: (§5)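 LUVs of DOPE/DOPG 3:1 loaded with 70 mM calcein in 10 mM Tris pH 7.4, extruded through 100-nm filters, free dye removed by spin column. Liposomes at 20 µM in 10 mM Tris, 100 mM NaCl pH 7.4, 298K. Peptide added stepwise; emission at 520 nm read 5 min after each addition. Leakage = (F−Fo)/(FT−Fo)×100, with 0.1% Triton X-100 as FT; triplicates.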

[19] = test system: Lipid bilayer; test: Induction of cell permeabilization in calcein-entrapped 3:1 DOPE/DOPG large unilamellar vesicles at 30 uM by calcein leakage assay; method in brief: as §5
[20] = test system: Lipid bilayer; test: Induction of cell permeabilization in calcein-entrapped 3:1 DOPE/DOPG large unilamellar vesicles at 1 to 50 uM by calcein leakage assay; method in brief: as §5
[21] = test system: Escherichia coli; test: Induction of bacteriolysis in Escherichia coli DH5[alpha] assessed as induction of cell wall shrinkage at 1 to 5 times MIC90 by scanning electron microscopy; format: functional, organism-based
[22] = test system: Escherichia coli; test: Induction of bacteriolysis in Escherichia coli DH5[alpha] assessed as induction of intracellular material leakage at 1 to 5 times MIC90 by scanning electron microscopy; format: functional, organism-based
[23] = test system: Escherichia coli; test: Induction of bacteriolysis in Escherichia coli DH5[alpha] assessed as induction of distorted cell morphology at 1 times MIC90 by scanning electron microscopy; format: functional, organism-based
[24] = test system: Escherichia coli; test: Induction of bacteriolysis in Escherichia coli DH5[alpha] assessed as induction of dents and membrane blebbing at 1 times MIC90 by scanning electron microscopy; format: functional, organism-based
[25] = test system: Escherichia coli; test: Induction of bacteriolysis in Escherichia coli DH5[alpha] assessed as induction of non-uniform cell debris with leaked intracellular material at 5 times MIC90 by scanning electron microscopy; format: functional, organism-based
[26] = test system: Cryptococcus neoformans; test: Induction of cell membrane permeabilization in Cryptococcus neoformans var. grubii at 0.5 mM by […] cell NMR spectroscopy; format: functional, organism-based
[27] = test system: Cryptococcus neoformans; test: Induction of cell death in Cryptococcus neoformans var. grubii at 0.5 mM after 1 hr by […] cell NMR spectroscopy; format: functional, organism-based
[28] = test system: Cryptococcus neoformans; test: Induction of cell membrane permeabilization in Cryptococcus neoformans var. grubii assessed as release of metabolites at 0.5 mM by […] cell NMR spectroscopy; format: functional, organism-based
[29] = Binding affinity to SDS by circular dichroism spectroscopy
Method in brief: (§6)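 Far-UV CD, 250–190 nm, 1-mm quartz cuvette, 100 nm/min, 0.5 nm interval, 3 scans averaged, 298K. Peptide at 25 µM final in deionized water or with 30 mM SDS or DPC micelles.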

[30] = Binding affinity to DPC micelle by circular dichroism spectroscopy; method in brief: as §6
[31] = Binding affinity to d25-SDS micelles by 1H NMR spectroscopy
[32] = Binding affinity to SDS micelle in presence of MnCl2 by PRE NMR spectroscopy
[33] = Binding affinity to DPC micelle in presence of MnCl2 by PRE NMR spectroscopy
[34] = test system: Lipid bilayer; test: Induction of cell permeabilization in calcein-entrapped 3:1 DOPE/DOPG large unilamellar vesicles at 50 uM measured over period of 7200 secs by calcein leakage assay
Method in brief: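 Calcein-loaded 3:1 DOPE/DOPG LUVs, 20 µM in 10 mM Tris, 100 mM NaCl pH 7.4, exposed to 50 µM peptide. Emission at 520 nm followed over time at 298K, with a liposome-only control monitored for 2 h.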

Row | Substance | MIC90 [5] [µM] | MIC90 [6] [µM] | MIC90 [7] [µM] | MIC90 [8] [µM] | MIC90 [9] [µM] | MIC90 [10] [µM] | MIC90 [11] [µM] | MIC50 [12] [µM] | MIC50 [13] [µM] | Activity [14] | hemolysis at 4 h, up to 200 µM [15] [%] | Activity [16] | Activity [17] [%] | Activity [18] | Activity [19] [%] | Activity [20] [%] | Activity [21] | Activity [22] | Activity [23] | Activity [24] | also measured
1 | H-LKLLRKL-OH |  |  |  |  |  |  |  |  |  |  |  |  |  |  |  |  |  |  |  |  | Activity [1]: inactive; Activity [2]: inactive; Activity [3]: inactive; Activity [4]: inactive
2 | H-LKWLKKL-NH2 | 50 | 50 | 50 | 15 | 50 | 50 | 25 | 50 | 50 | Non-Toxic | < 10 | Non-Toxic | < 10 | Dose-dependent effect | 27 | 37 | Active | Active | Active | Active | Activity [25]: Active; Activity [26]: Active; Activity [27]: Active; Activity [28]: Active; Activity [29]: inactive; Activity [30]: inactive; Activity [31]: Active; Activity [32]: Active; Activity [33]: inactive
3 | H-LRWLRRL-NH2 | 10 | 10 | 15 | 7.5 | 50 | 50 | 15 | 25 | 25 | Non-Toxic | < 10 | Non-Toxic | < 10 | Dose-dependent effect | 45 | 57 | Active | Active | Active | Active | Activity [34]: Active; Activity [25]: Active; Activity [26]: Active; Activity [27]: Active; Activity [28]: Active; Activity [29]: inactive; Activity [30]: inactive; Activity [31]: Active; Activity [32]: inactive; Activity [33]: inactive
